# Experiments:
# [1] = tested on: Eggerthella lenta; assay: Antimicrobial activity against Eubacterium lentum assessed as percent resistant isolates after 48 hrs by agar dilution method; assay type: functional
# How it was run: (§1)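 CLSI agar dilution on recent Korean clinical anaerobe isolates. Inoculum 10^5 CFU per spot by replicator. Plates incubated in an anaerobic chamber at 37°C for 48 h. For piperacillin plus tazobactam, tazobactam was held constant at 4 μg/ml. Resistance and susceptibility rates derived from MICs.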
# [2] = tested on: Phocaeicola vulgatus; assay: Antimicrobial activity against Bacteroides vulgatus assessed as percent susceptible isolates after 48 hrs by agar dilution method; assay type: functional
# [3] = tested on: Bacteroides ovatus; assay: Antimicrobial activity against Bacteroides ovatus assessed as percent resistant isolates after 48 hrs by agar dilution method; assay type: functional; how it was run: as §1
# [4] = tested on: Anaerococcus prevotii; assay: Antimicrobial activity against Anaerococcus prevotii assessed as percent resistant isolates after 48 hrs by agar dilution method; assay type: functional; how it was run: as §1
# [5] = tested on: Bacteroides thetaiotaomicron; assay: Antimicrobial activity against Bacteroides thetaiotaomicron after 48 hrs by agar dilution method; assay type: functional
# How it was run: (§2)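 MICs on clinical anaerobe isolates by the CLSI agar dilution method. Inoculum of 10^5 CFU applied with a Steers replicator. Plates incubated 48 h at 37°C in an anaerobic chamber.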
# [6] = tested on: Actinomyces naeslundii; assay: Antimicrobial activity against Actinomyces naeslundii after 48 hrs by agar dilution method; assay type: functional; how it was run: as §2
# [7] = tested on: Prevotella bivia; assay: Antimicrobial activity against Prevotella bivia after 48 hrs by agar dilution method; assay type: functional
# How it was run: (§3)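 CLSI agar dilution (M11-A7); inoculum 10^5 CFU applied by replicator; plates incubated anaerobically 48 h at 37°C. For piperacillin-tazobactam, tazobactam held constant at 4 μg/ml.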
# [8] = tested on: Fusobacterium varium; assay: Antimicrobial activity against Fusobacterium varium after 48 hrs by agar dilution method; assay type: functional; how it was run: as §3
# [9] = tested on: Fusobacterium mortiferum; assay: Antimicrobial activity against Fusobacterium mortiferum after 48 hrs by agar dilution method; assay type: functional; how it was run: as §3
# [10] = tested on: Bacteroides fragilis; assay: Antimicrobial activity against Bacteroides fragilis assessed as percent susceptible isolates after 48 hrs by agar dilution method; assay type: functional
# [11] = tested on: Clostridioides difficile; assay: Antimicrobial activity against Clostridium difficile assessed as percent resistant isolates after 48 hrs by agar dilution method; assay type: functional
# [12] = tested on: Hoylesella oralis; assay: Antimicrobial activity against Prevotella oralis assessed as percent resistant isolates after 48 hrs by agar dilution method; assay type: functional; how it was run: as §1
# [13] = tested on: Prevotella bivia; assay: Antimicrobial activity against Prevotella bivia assessed as percent susceptible isolates after 48 hrs by agar dilution method; assay type: functional; how it was run: as §3
# [14] = tested on: Parvimonas micra; assay: Antimicrobial activity against Peptostreptococcus micros assessed as percent susceptible isolates after 48 hrs by agar dilution method; assay type: functional; how it was run: as §1
# [15] = tested on: Prevotella buccae; assay: Antimicrobial activity against Prevotella buccae assessed as percent susceptible isolates after 48 hrs by agar dilution method; assay type: functional, Segatella buccae; how it was run: as §3
# [16] = tested on: Schaalia meyeri; assay: Antimicrobial activity against Actinomyces meyeri assessed as percent resistant isolates after 48 hrs by agar dilution method; assay type: functional; how it was run: as §1
# [17] = tested on: Actinomyces naeslundii; assay: Antimicrobial activity against Actinomyces naeslundii assessed as percent resistant isolates after 48 hrs by agar dilution method; assay type: functional; how it was run: as §1
# [18] = tested on: Prevotella intermedia; assay: Antimicrobial activity against Prevotella intermedia assessed as percent resistant isolates after 48 hrs by agar dilution method; assay type: functional; how it was run: as §1
# [19] = tested on: Bacteroides caccae; assay: Antimicrobial activity against Bacteroides caccae assessed as percent susceptible isolates after 48 hrs by agar dilution method; assay type: functional
# [20] = tested on: Bifidobacterium adolescentis; assay: Antimicrobial activity against Bifidobacterium adolescentis assessed as percent susceptible isolates after 48 hrs by agar dilution method; assay type: functional
# [21] = tested on: Fusobacterium nucleatum; assay: Antimicrobial activity against Fusobacterium nucleatum after 48 hrs by agar dilution method; assay type: functional; how it was run: as §3
# [22] = tested on: Schaalia meyeri; assay: Antimicrobial activity against Actinomyces meyeri assessed as percent susceptible isolates after 48 hrs by agar dilution method; assay type: functional
# [23] = tested on: Finegoldia magna; assay: Antimicrobial activity against Finegoldia magna after 48 hrs by agar dilution method; assay type: functional; how it was run: as §3
# [24] = tested on: Anaerococcus prevotii; assay: Antimicrobial activity against Anaerococcus prevotii after 48 hrs by agar dilution method; assay type: functional; how it was run: as §2
# [25] = tested on: Bacteroides caccae; assay: Antimicrobial activity against Bacteroides caccae assessed as percent resistant isolates after 48 hrs by agar dilution method; assay type: functional; how it was run: as §1
# [26] = tested on: Prevotella bivia; assay: Antimicrobial activity against Prevotella bivia assessed as percent resistant isolates after 48 hrs by agar dilution method; assay type: functional; how it was run: as §1
# [27] = tested on: Eubacterium sp.; assay: Antimicrobial activity against Eubacterium sp. after 48 hrs by agar dilution method; assay type: functional; how it was run: as §3
# [28] = tested on: Parabacteroides distasonis; assay: Antimicrobial activity against Bacteroides distasonis assessed as percent susceptible isolates after 48 hrs by agar dilution method; assay type: functional
# [29] = tested on: Bifidobacterium adolescentis; assay: Antimicrobial activity against Bifidobacterium adolescentis assessed as percent resistant isolates after 48 hrs by agar dilution method; assay type: functional; how it was run: as §1
# [30] = tested on: Peptoniphilus asaccharolyticus; assay: Antimicrobial activity against Peptoniphilus asaccharolyticus after 48 hrs by agar dilution method; assay type: functional; how it was run: as §3
# [31] = tested on: Peptoniphilus asaccharolyticus; assay: Antimicrobial activity against Peptoniphilus asaccharolyticus assessed as percent susceptible isolates after 48 hrs by agar dilution method; assay type: functional; how it was run: as §3
# [32] = tested on: Bacteroides fragilis; assay: Antimicrobial activity against Bacteroides fragilis assessed as percent resistant isolates after 48 hrs by agar dilution method; assay type: functional; how it was run: as §1
# [33] = tested on: Bacteroides caccae; assay: Antimicrobial activity against Bacteroides caccae after 48 hrs by agar dilution method; assay type: functional; how it was run: as §2
# [34] = tested on: Bacteroides thetaiotaomicron; assay: Antimicrobial activity against Bacteroides thetaiotaomicron assessed as percent resistant isolates after 48 hrs by agar dilution method; assay type: functional; how it was run: as §1
# [35] = tested on: Finegoldia magna; assay: Antimicrobial activity against Finegoldia magna assessed as percent resistant isolates after 48 hrs by agar dilution method; assay type: functional; how it was run: as §1
# [36] = tested on: Clostridioides difficile; assay: Antimicrobial activity against Clostridium difficile assessed as percent susceptible isolates after 48 hrs by agar dilution method; assay type: functional
# [37] = tested on: Schaalia odontolytica; assay: Antimicrobial activity against Actinomyces odontolyticus assessed as percent susceptible isolates after 48 hrs by agar dilution method; assay type: functional
# [38] = tested on: Prevotella intermedia; assay: Antimicrobial activity against Prevotella intermedia assessed as percent susceptible isolates after 48 hrs by agar dilution method; assay type: functional; how it was run: as §3
# [39] = tested on: Bacteroides ovatus; assay: Antimicrobial activity against Bacteroides ovatus assessed as percent susceptible isolates after 48 hrs by agar dilution method; assay type: functional
# [40] = tested on: Finegoldia magna; assay: Antimicrobial activity against Finegoldia magna assessed as percent susceptible isolates after 48 hrs by agar dilution method; assay type: functional; how it was run: as §3
# [41] = tested on: Clostridioides difficile; assay: Antimicrobial activity against Clostridium difficile after 48 hrs by agar dilution method; assay type: functional
# [42] = tested on: Peptoniphilus asaccharolyticus; assay: Antimicrobial activity against Peptoniphilus asaccharolyticus assessed as percent resistant isolates after 48 hrs by agar dilution method; assay type: functional; how it was run: as §1
# [43] = tested on: Schaalia meyeri; assay: Antimicrobial activity against Actinomyces meyeri after 48 hrs by agar dilution method; assay type: functional; how it was run: as §2
# [44] = tested on: Bifidobacterium sp.; assay: Antimicrobial activity against Bifidobacterium sp. assessed as percent resistant isolates after 48 hrs by agar dilution method; assay type: functional; how it was run: as §1
# [45] = tested on: Actinomyces naeslundii; assay: Antimicrobial activity against Actinomyces naeslundii assessed as percent susceptible isolates after 48 hrs by agar dilution method; assay type: functional
# [46] = tested on: Prevotella buccae; assay: Antimicrobial activity against Prevotella buccae after 48 hrs by agar dilution method; assay type: functional; settings: Segatella buccae; how it was run: as §3
# [47] = tested on: Bacteroides fragilis; assay: Antimicrobial activity against Bacteroides fragilis after 48 hrs by agar dilution method; assay type: functional; how it was run: as §2
# [48] = tested on: Peptostreptococcus anaerobius; assay: Antimicrobial activity against Peptostreptococcus anaerobius assessed as percent susceptible isolates after 48 hrs by agar dilution method; assay type: functional; how it was run: as §1
# [49] = tested on: Hoylesella oralis; assay: Antimicrobial activity against Prevotella oralis after 48 hrs by agar dilution method; assay type: functional; how it was run: as §3
# [50] = tested on: Bifidobacterium adolescentis; assay: Antimicrobial activity against Bifidobacterium adolescentis after 48 hrs by agar dilution method; assay type: functional; how it was run: as §2
smiles,measurement,setting,value
CO[C@@]1(NC(=O)C2SC(=C(C(N)=O)C(=O)O)S2)C(=O)N2C(C(=O)O)=C(CSc3nnnn3C)CS[C@@H]21 (stereo not given in full) [CEFOTETAN],Activity,[1],15%
same,Activity,[2],89%
same,Activity,[3],86%
same,Activity,[4],0%
same,MIC50,[5],> 128 mg/L
same,MIC90,[5],> 128 mg/L
same,MIC50,[6],4 mg/L
same,MIC90,[6],64 mg/L
same,MIC50,[7],4 mg/L
same,MIC90,[7],64 mg/L
same,MIC,[8],0.06 mg/L
same,MIC,[9],0.06 mg/L
same,Activity,[10],71%
same,Activity,[11],17%
same,Activity,[12],17%
same,Activity,[13],72%
same,Activity,[14],31%
same,Activity,[15],72%
same,Activity,[16],15%
same,Activity,[17],15%
same,Activity,[18],0%
same,Activity,[19],89%
same,Activity,[20],85%
same,MIC,[21],0.06 mg/L
same,Activity,[22],85%
same,MIC50,[23],1 mg/L
same,MIC90,[23],2 mg/L
same,MIC50,[24],1 mg/L
same,MIC90,[24],2 mg/L
same,Activity,[25],86%
same,Activity,[26],17%
same,MIC50,[27],4 mg/L
same,MIC90,[27],64 mg/L
same,Activity,[28],89%
same,Activity,[29],0%
same,MIC50,[30],0.25 mg/L
same,MIC90,[30],1 mg/L
same,Activity,[31],100%
same,Activity,[32],14%
same,MIC50,[33],> 128 mg/L
same,MIC90,[33],> 128 mg/L
same,Activity,[34],86%
same,Activity,[35],0%
same,Activity,[36],83%
same,Activity,[37],85%
same,Activity,[38],100%
same,Activity,[39],89%
same,Activity,[40],100%
same,MIC,[41],8 mg/L
same,MIC50,[41],8 mg/L
same,MIC90,[41],128 mg/L
same,Activity,[42],0%
same,MIC50,[43],4 mg/L
same,MIC90,[43],64 mg/L
same,Activity,[44],15%
same,Activity,[45],85%
same,MIC50,[46],4 mg/L
same,MIC90,[46],64 mg/L
same,MIC50,[47],8 mg/L
same,MIC90,[47],64 mg/L
same,Activity,[48],62%
same,MIC50,[49],4 mg/L
same,MIC90,[49],64 mg/L
same,MIC50,[50],4 mg/L
same,MIC90,[50],64 mg/L
